Assay results from publication PMC11439047 (Nature Communications, 2024).
Numbering of substitutions follows the chain as printed.

Experiments:
WT-P2X1 receptor = biological target: T1, WT-P2X1 receptor (Homo sapiens, UniProt P51575); experiment: Calcium ion influx assay; type: cell-based; settings: read-out: potency; WT-P2X1, Fig. 4B
T1 sequence (P51575 1-399): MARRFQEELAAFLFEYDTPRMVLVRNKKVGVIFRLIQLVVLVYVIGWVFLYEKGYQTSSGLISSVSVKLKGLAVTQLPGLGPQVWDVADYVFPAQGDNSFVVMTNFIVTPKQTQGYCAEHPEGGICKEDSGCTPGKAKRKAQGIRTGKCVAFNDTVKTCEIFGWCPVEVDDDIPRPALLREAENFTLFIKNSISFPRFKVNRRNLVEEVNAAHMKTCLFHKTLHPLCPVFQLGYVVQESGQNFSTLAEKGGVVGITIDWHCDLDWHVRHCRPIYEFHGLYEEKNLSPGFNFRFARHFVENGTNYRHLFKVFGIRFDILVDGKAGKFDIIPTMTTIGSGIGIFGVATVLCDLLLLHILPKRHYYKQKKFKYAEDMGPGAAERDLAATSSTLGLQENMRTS

P2X1 receptor L218T = biological target: T2, P2X1 receptor L218T (Homo sapiens, UniProt P51575, L218T); experiment: Saturation radioligand binding with [3H]-α,β-methylene ATP
T2 sequence (P51575 1-399 L218T): T1 sequence (P51575 1-399) with L218T
How it was run: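 Whole HEK293 Flp-In T-REx cells stably expressing receptor, tetracycline-induced (150 ng/ml, 2 days), 15,000 cells/well, washed in HEPES binding buffer pH 7.4 with Ca2+/Mg2+. Increasing [3H]-α,β-methylene ATP added, 3 h room temperature with gentle agitation; non-specific binding with 10 μM ATP. Ice-cold 0.9% NaCl washes, scintillation counting (CCPM). Specific binding fitted one-site; values above 300 nM termed not defined.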

P2X1 receptor R139P = biological target: T3, P2X1 receptor R139P (Homo sapiens, UniProt P51575, R139P); experiment: Calcium ion influx assay; type: cell-based; settings: maximal α,β-methylene ATP
T3 sequence (P51575 1-399 R139P): T1 sequence (P51575 1-399) with R139P

SMILES: Nc1ncnc2c1ncn2[C@@H]1O[C@H](COP(=O)(O)CP(=O)(O)OP(=O)(O)O)[C@@H](O)[C@H]1O [α,β-methylene ATP]
- EC50 (WT-P2X1 receptor): 99 nM
- binding affinity compared to WT-P2X1 (P2X1 receptor L218T): similar
- desensitisation rate compared to WT-P2X1 (P2X1 receptor R139P): significantly slowed the desensitisation rate
